OX1R antag-1 – antagonists of human orexin 1 receptor (OX1R) | Orexin/Hypocretin receptor type 1 (Homo sapiens), O43613 | OX1R-expressing cells, FRET antagonist read-out | inhibition, % at 6.6 µM | 1.8% of 330,000 active; in the data active means inhibition mostly above about 38%, no sharp cut-off; inactive means mostly below about 40%
Target sequence (O43613 whole entry, looked up): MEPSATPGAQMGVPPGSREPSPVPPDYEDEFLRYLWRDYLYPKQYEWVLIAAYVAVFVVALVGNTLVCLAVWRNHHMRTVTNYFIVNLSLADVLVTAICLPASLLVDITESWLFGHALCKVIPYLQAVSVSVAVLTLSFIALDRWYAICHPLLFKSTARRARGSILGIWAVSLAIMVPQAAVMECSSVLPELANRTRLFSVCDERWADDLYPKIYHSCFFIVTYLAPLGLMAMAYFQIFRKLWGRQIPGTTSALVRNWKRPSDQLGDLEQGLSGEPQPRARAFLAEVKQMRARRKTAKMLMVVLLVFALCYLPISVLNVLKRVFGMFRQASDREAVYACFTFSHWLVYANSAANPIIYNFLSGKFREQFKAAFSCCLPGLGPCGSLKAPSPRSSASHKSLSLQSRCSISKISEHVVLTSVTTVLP
CHO parental Ca – ATP-evoked calcium signal inhibitors, parental CHO, primary screen, counter-screen for OX1R antagonist project, cell-based, fluorescence, Fluo-8 calcium dye; parental CHO-K1, ATP-induced calcium, Fluo-8 fluorescence; inhibition, % at 5.6 µM; 0.63% of 330,000 active; AID 463079, 2010;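 active means inhibition above that plate's mean sample inhibition plus 3 SD, cut at about 26% in these data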
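Measured by: calcium-sensitive Fluo-8 fluorescence / Test system: CHO parental line / Controls: ATP-challenged DMSO wells low, unchallenged DMSO wells high / Measure: % inhibition / Compound: single nominal dose of 5.6 µM per compound / Replicates: single well per compound, no replicates / Reagent: ATP as calcium-mobilizing challenge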
TAAR1 ag – human TAAR1 agonists, primary screen, Fluo-8 calcium fluorescence, CHO RD-HGA16 cells. Trace amine-associated receptor 1 (Homo sapiens), Q96RJ0. vehicle wells 0%, saturating PEA agonist 100%. activation, % at 3 µM. 0.99% of 360,000 active;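 active means activation above the mean activation of all test compounds in the run plus 3 SD, cut at about 38% in these data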
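Repeats: no replicates (n 1) | Material: CHO-derived RD-HGA16 cells with stable Gα16 and human TAAR1 | Technique: Kinetic Fluo-8 calcium fluorescence | Schedule: 17-24 h seeding, 75 min 37 °C dye, 30 min RT | Evaluation: % activation from peak over basal fluorescence ratio, DMSO-to-PEA scaled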
OX1R antag-2 – OX1R (HCRTR1) antagonists, primary screen, fluorescence, CHO/OX1R cells, Fluo-8 calcium, orexin A. 0.43% of 330,000 active. Fluo-8 calcium fluorescence. inhibition, % at 5 µM. AID 434989, 2010. Orexin/Hypocretin receptor type 1 (Homo sapiens), O43613;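 active means inhibition above its plate's threshold, mean inhibition of all tested compounds on the plate plus 3 SD, cut at about 37% in these data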
GPR7 antagonist – GPR7 receptor antagonists, primary screen, cell-based, fluorescence, single concentration | inhibition, % at 4.4 µM | GPR7-expressing cells, fluorescence antagonist assay | Neuropeptides B/W receptor type 1 (Homo sapiens), P48145 | 1.1% of 290,000 active; in the data active means inhibition above about 16%, passing the limit was not always enough;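 further: cells stimulated with the agonist NPW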
TAAR1 antag – human TAAR1 antagonists, primary screen, Fluo-8 calcium fluorescence, CHO RD-HGA16 cells. Trace amine-associated receptor 1 (Homo sapiens), Q96RJ0. antagonist. inhibition, % at 3 µM. 1.5% of 360,000 active. AID 624466, 2012;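 active means inhibition above a per-plate cutoff, the mean inhibition of test compounds on that plate plus 3 SD, cut at about 49% in these data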
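Assay system: RD-HGA16 CHO cells with stable hTAAR1 and Gα16 / Reagent: EC80 β-phenethylamine stimulus / Doses: 3 µM, single point / Timing: dye loading 75 min at 37 °C, then 30 min room temperature / Measured by: Fluo-8 intracellular calcium dye fluorescence, real-time kinetic reads / Controls: vehicle wells and EC80 agonist wells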
OX1R HTRF conf – OX1R (HCRTR1) antagonists, confirmation, cell-based, HTRF. shares compounds with OX1R antag-1. OX1R-expressing cells, HTRF antagonist assay. inhibition, % at 6.6 µM. 49% of 1,800 active. AID 492964, 2010; in the data active means inhibition above about 55%;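 further: CHO cells expressing OX1R stimulated with orexin A at about EC80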
CHO-K1 HTRF cnt – signal inhibition in parental CHO-K1 cells, counter-screen for OX1R antagonist project, cell-based, HTRF. shares compounds with OX1R antag-1. HTRF counterscreen. inhibition, % at 6.6 µM. 48% of 1,800 active. AID 493232, 2011; in the data active means inhibition above about 17%
Numbers stand for hits; n = inactive; x = not tested or not shown. An excerpt weighted towards active compounds, which were near 4.5% of everything screened.

SMILES | OX1R antag-1 | CHO parental Ca | TAAR1 ag | OX1R antag-2 | GPR7 antagonist | TAAR1 antag | OX1R HTRF conf | CHO-K1 HTRF cnt
O=C(NC1(C(F)(F)F)N=C(c2ccccc2)NC1=O)c1ccccc1 (stereo not drawn) | n | n | n | n | n | n | x | x
C[C@H]1CN([C@@H](C)CO)C(=O)CCCn2nncc2CO[C@H]1CN(C)S(=O)(=O)c1ccc(Oc2ccccc2)nc1 | x | x | n | x | x | n | x | x
Cc1cc(C(C)C)n2c(nc3ccccc32)c1C#N | n | n | x | n | n | x | x | x
CC1CN(c2ccc([N+](=O)[O-])nc2)CC(C)O1 (stereo not drawn) | 82 | n | n | n | n | n | n | 47
O=C(Nc1ccccc1Cl)C1CCCN(S(=O)(=O)c2cccc3cccnc23)C1 (stereo not drawn) | n | n | n | n | n | n | x | x
CCCC(=O)Nc1cccc(S(=O)(=O)N(C)c2ccccc2)c1 | n | n | n | n | n | n | x | x
O=C(Nc1cccc(Cl)c1)Nc1ccc(Br)cc1F | 82 | n | n | n | n | n | n | n
O=C1C2C(C(=O)N1/N=C/c1ccc([N+](=O)[O-])o1)C1C=CC2C12CC2 (stereo not drawn) | 80 | n | n | n | n | n | n | 59
CC(C)[C@H](NC(=O)NC1CCCc2ccccc21)C(=O)O (stereo partly drawn) | n | n | n | n | n | n | x | x
NC(=O)Cc1nc(-c2ccc([N+](=O)[O-])cc2)cs1 | 78 | n | n | n | n | n | n | 33
Cc1ccc(C)c(C(O)c2ncc(-c3ccccc3F)[nH]2)c1 (stereo not drawn) | x | x | n | x | x | n | x | x
CSc1nc2n(n1)C(c1cccs1)C1=C(CCCC1=O)N2 (stereo not drawn) | 106 | n | n | n | n | n | n | n
COCCn1c(=N)c(C(=O)NCc2ccco2)cc2c(=O)n3cc(C)ccc3nc21 | 108 | n | n | n | n | n | n | 69
COc1ccccc1/C=N/N1C(=O)c2cccc3cccc(c23)C1=O | 97 | n | n | n | n | n | n | 55
O=C1C2=C(c3ccccc31)[N+](=O)C1CCCCC1N2[O-] (stereo not drawn) | 112 | n | n | n | n | n | n | 44
CC1CC(C)CN(C(=O)Cn2cc(C=O)c3ccccc32)C1 (stereo not drawn) | n | n | n | n | n | n | x | x
CCC(CC)C(=O)Nc1nnc(S(=O)(=O)N2c3ccccc3CC2C)s1 (stereo not drawn) | n | n | n | n | n | n | x | x
CC(=O)N(/N=C1\Sc2ccccc2C1=O)c1cccc(C)c1 | 105 | n | n | n | n | n | n | n
Cc1cccnc1-n1c(CCN2C(=O)c3ccccc3C2=O)nc2ccccc2c1=O | 92 | n | n | n | n | n | 85 | n
Cc1cc(C)c(NC(=O)C(C)OC(=O)c2cc(Br)c(Br)s2)c(C)c1 (stereo not drawn) | n | n | n | n | n | n | x | x
O=C(Cc1cccs1)Nc1cccc(-c2nc3ccccc3o2)c1 | 77 | n | n | n | n | n | 74 | n
Cc1ccc(Cl)cc1N1CCN(C(=O)C2CCN(S(=O)(=O)c3cccnc3)CC2)CC1 | n | n | n | n | n | n | x | x
CC(Sc1nc2c(N)ncnc2n1CCOc1ccccc1)C(=O)O (stereo not drawn) | n | n | n | n | n | n | x | x
Cc1ccc(S(=O)(=O)c2ccc(C)cc2)cc1 | n | n | n | n | n | n | x | x
O=C(COC(=O)c1ccccc1O)Nc1cccnc1Cl | n | n | n | n | n | n | x | x
SMILES | OX1R antag-1 | CHO parental Ca | TAAR1 ag | OX1R antag-2 | GPR7 antagonist | TAAR1 antag | OX1R HTRF conf | CHO-K1 HTRF cnt
COc1ccc(OC)c(NC(=O)CSc2nc3nc(C)cc(C)n3n2)c1 | n | n | n | n | x | n | x | x
CN(C)c1ccc(-c2nnc(-c3cccs3)o2)cc1 | 84 | n | n | n | n | n | 88 | n
O=C1c2cc(S(=O)(=O)N(CCO)CCO)ccc2-c2ccc(S(=O)(=O)N(CCO)CCO)cc21 | 111 | n | n | n | x | n | 71 | 72
COC(=O)[C@]12C[C@H](CC(=O)NCCCN3CCCC3=O)C(=O)N(Cc3ccc4c(c3)OCO4)C1=C[C@H](C(C)(C)C)O[C@@H]2C | x | x | n | x | x | n | x | x
Cc1cccn2cc(-c3cc4ccccc4oc3=O)nc12 | n | n | n | n | n | n | x | x
O=C(O)CCCN1C(=O)c2ccc(C(=O)c3cccc([N+](=O)[O-])c3)cc2C1=O | 86 | n | n | n | n | n | n | 52
CCN=C1NC(c2cccc(Cl)c2)C(C(=O)OC)=C(C)N1Cc1ccc(C(F)(F)F)cc1 (stereo not drawn) | x | x | n | x | x | n | x | x
O=C(CNC(=O)c1ccccc1)c1ccccc1 | 85 | n | n | n | x | n | n | n
Cc1ccc(-n2sc3ccccc3c2=O)cc1 | n | n | n | n | n | n | x | x
c1coc(CN2CCN(C(c3cccs3)c3nnnn3C3CCCC3)CC2)c1 (stereo not drawn) | n | n | n | n | n | n | x | x
CCOC(=O)c1nn(-c2ccc(Cl)cc2)c2nc(CC)c(C#N)c(=O)n12 | n | n | n | n | n | n | x | x
Fc1ccc(-c2nc3c4ccccc4ccn3c2Cc2cccc(Cl)c2)cc1 | x | x | n | x | x | n | x | x
O=C(COc1ncnc2cc([N+](=O)[O-])ccc12)NCc1ccc2c(c1)OCO2 | 81 | n | n | n | n | n | n | 45
COC(=O)[C@]12C[C@H](CC(=O)NCc3cccs3)C(=O)N(Cc3ccc4c(c3)OCO4)C1=C[C@H](C(C)(C)C)O[C@@H]2C | x | x | n | x | x | n | x | x
CCC(=O)N1CCN(c2ccc(NC(=O)COc3ccc(C)cc3C)cc2)CC1 | n | n | n | n | n | n | x | x
CCN(c1ccc(OC)cc1)S(=O)(=O)c1ccc2c(c1)CC(C)N2C(=O)C1CC1 (stereo not drawn) | n | n | n | n | n | n | x | x
Cc1ccc(-c2c(NCCc3ccccc3)c(=O)c2=O)cc1 | n | n | n | n | n | n | x | x
COc1cccc(N=Nc2c(=O)[nH]n3c(=O)cc(C)[nH]c23)c1 | 107 | n | n | n | n | n | n | 48
Cc1ccc(Oc2c(C(N)=O)cc([N+](=O)[O-])cc2[N+](=O)[O-])cc1 | 105 | n | n | n | n | n | 80 | 76
O=[N+]([O-])c1ccc(C[n+]2cccc3ccc4cccnc4c32)cc1 | 137 | n | n | n | n | n | n | 56
COC(=O)[C@]12C[C@H](CC(=O)NCc3ccc(OC)c(OC)c3)C(=O)N(Cc3ccccc3)C1=C[C@H](C(C)(C)C)O[C@@H]2C | x | x | n | x | x | n | x | x

High-throughput results: PubChem, The Scripps Research Institute Molecular Screening Center
